Test results: publication PMC5204206 (ACS Omega, 2016)
Read-outs that look alike come from different tables or passages of the source.

Columns and labels:
[1] = cited from earlier work
streptavidin (SA) [2] = molecular target: T1, streptavidin (SA) (Streptomyces avidinii, UniProt P22629); experiment: Comparison of Trp-FRET acceptors; settings: for FF (FRET fold effect): FF = Iad/Ia; for Iad (intensity of FRET acceptor, sensitivity): acceptor 100 nM bound to SA 400 nM, Ex. 295 nm, at Em. λmax, normalized to Id; for E (efficiency of FRET with tryptophan) / Fold less sensitive than PB (12) as Trp-FRET acceptor: bound to SA; for E (efficiency of FRET with tryptophan): E = 1 – Ida/Id
T1 sequence (P22629 25-183): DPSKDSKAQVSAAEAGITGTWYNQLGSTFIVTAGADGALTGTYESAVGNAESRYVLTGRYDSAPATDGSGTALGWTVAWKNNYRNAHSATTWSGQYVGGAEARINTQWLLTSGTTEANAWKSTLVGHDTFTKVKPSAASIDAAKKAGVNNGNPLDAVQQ
How it was run: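 Biotin-linked fluorophore acceptors (100 nM) bound to streptavidin (400 nM, as monomer) in PBS pH 7.4. Tryptophan excited at 295 nm; acceptor intensity (Iad) read at its emission λmax and normalized to donor intensity (Id). FRET efficiency E = 1 − Ida/Id; fold effect FF = Iad/Ia.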

[3] = Photophysical properties of probes in PBS; format: physicochemical; settings: for ε (molar extinction coefficient): PBS (0.5% DMSO), at absorbance λmax; for Fold by which PB-derived probe 12 is brighter than this probe: aqueous PBS (pH 7.4)
How it was run: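 ε: Beer's-law plots of absorbance at λmax vs concentration in PBS (0.5% DMSO), 1 cm path; least-squares fit through zero. Spectra: 32 µM for absorbance, 50 nM for emission, excited at λmax. Φ by Williams' method: excitation 396 nm, integrated emission 415–700 nm at 5–160 nM, plotted against absorbance extrapolated from higher concentrations; coumarin 102 standard (Φ = 0.66 in water).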

streptavidin (SA) [4] = molecular target: T1, streptavidin (SA); experiment: Direct binding to SA quantified by Trp-FRET
How it was run: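 Tryptophan excited at 295 nm, emission read at 460 nm, averaged over three readings. SA-alone and free-probe signals subtracted, then corrected by quenching ratio (Iad = IFRET/Qr). Plotted against SA monomer concentration; one-site specific binding fit, triplicate.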

streptavidin (SA) [5] = molecular target: T1, streptavidin (SA); experiment: Binding to SA by quenching or enhancement of PB fluorescence
How it was run: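 Streptavidin at varied concentrations (spanning at least 20–80% complexation) incubated 1 h at room temperature with shaking in PBS pH 7.4 with fixed PB-linked probe (5 or 25 nM). Ex 400 nm, em 460 nm. SA-alone background subtracted. Change in fluorescence normalized and plotted against SA monomer concentration; one-site specific binding fit, triplicate. For one probe, the three highest SA concentrations (64–256 nM) were excluded.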

streptavidin (SA) [6] = molecular target: T1, streptavidin (SA); experiment: Isothermal titration calorimetry; format: binding
streptavidin (SA) [7] = molecular target: T1, streptavidin (SA); experiment: Competition binding

| SMILES | ε (molar extinction coefficient) [3] | FF (FRET fold effect) (streptavidin (SA) [2]) | Iad (intensity of FRET acceptor, sensitivity) (streptavidin (SA) [2]) | E (efficiency of FRET with tryptophan) (streptavidin (SA) [2]) | Kd (streptavidin (SA) [6]) [nM] | Ki (streptavidin (SA) [7]) [nM] | other results |
| --- | --- | --- | --- | --- | --- | --- | --- |
| O=C(O)c1cc2cc(F)c(O)c(F)c2oc1=O [PB, 6,8-Difluoro-7-hydroxy-2-oxo-2H-chromene-3-carboxylic Acid, reference compound] | – | – | – | – | – | – | ε (molar extinction coefficient) [1]: 29 500 M^–1 cm^–1 |
| O=C(O)CCCC[C@@H]1SC[C@@H]2NC(=O)N[C@@H]21 [biotin, reference compound] | – | – | – | – | – | – | Effect of competitor on FRET from 12 bound to SA (streptavidin (SA) [2]; biotin 10 μM, 12 100 nM, SA monomer 400 nM): blocked FRET |
| O=C(CCCC[C@@H]1SC[C@@H]2NC(=O)N[C@@H]21)NCCNC(=O)c1cc2cc(F)c(O)c(F)c2oc1=O [compound 12, 6,8-Difluoro-7-hydroxy-2-oxo-N-(2-(5-((3aS,4S,6aR)-2-oxohexahydro-1H-thieno[3,4-d]imidazol-4-yl)pentanamido)ethyl)-2H-chromene-3-carboxamide] | 24 200 M^–^1cm^–^1 | 19.2 | 3.3 | 0.40 | – | – | Φf (quantum yield) ([3]; PBS, relative to coumarin 102): 0.74 |
| O=C(CCCC[C@@H]1SC[C@@H]2NC(=O)N[C@@H]21)NCCNC(=O)Cc1cc(=O)oc2cc(O)ccc12 [compound 14, N-(2-(2-(7-Hydroxy-2-oxo-2H-chromen-4-yl)acetamido)ethyl)-5-((3aS,4S,6aR)-2-oxohexahydro-1H-thieno[3,4-d]imidazol-4-yl)pentanamide] | 7800 M^–^1cm^–^1 | 4.8 | 2.2 | 0.21 | – | – | Φf (quantum yield) [1]: 0.47[6]; Fold by which PB-derived probe 12 is brighter than this probe [3]: ~3 fold; Fold less sensitive than PB (12) as Trp-FRET acceptor (streptavidin (SA) [2]; compared with 12): 1.5 fold; Reduction of FRET fold effect (FF), factor (streptavidin (SA) [2]; compared with 12, due to increased excitation at 295 nm): 4 |
| CN(C)c1ccc2c(CC(=O)NCCNC(=O)CCCC[C@@H]3SC[C@@H]4NC(=O)N[C@@H]43)cc(=O)oc2c1 [compound 15, N-(2-(2-(7-(Dimethylamino)-2-oxo-2H-chromen-4-yl)acetamido)ethyl)-5-((3aS,4S,6aR)-2-oxohexahydro-1H-thieno[3,4-d]imidazol-4-yl)pentanamide] | 11 600 M^–^1cm^–^1 | 8.0 | 0.6 | 0.35 | – | – | Φf (quantum yield) [1]: 0.06[6]; Fold by which PB-derived probe 12 is brighter than this probe [3]: ~17 fold; Fold less sensitive than PB (12) as Trp-FRET acceptor (streptavidin (SA) [2]; compared with 12): 6 fold |
| O=C(CCCC[C@@H]1SC[C@@H]2NC(=S)N[C@@H]21)NCCNC(=O)c1cc2cc(F)c(O)c(F)c2oc1=O [compound 17, 6,8-Difluoro-7-hydroxy-2-oxo-N-(2-(5-((3aS,4S,6aR)-2-thioxohexahydro-1H-thieno[3,4-d]imidazol-4-yl)pentanamido)ethyl)-2H-chromene-3-carboxamide] | – | – | – | – | 12 ± 4 | – | Kd (streptavidin (SA) [4]): 11 ± 2 nM; Change of fluorescence of PB-linked ligand on binding to SA (streptavidin (SA) [5]): partially quenched |
| C[C@@H]1NC(=S)N[C@@H]1CCCCCC(=O)NCCNC(=O)c1cc2cc(F)c(O)c(F)c2oc1=O [compound 18, 6,8-Difluoro-7-hydroxy-N-(2-(6-((4R,5S)-5-methyl-2-thioxoimidazolidin-4-yl)hexanamido)ethyl)-2-oxo-2H-chromene-3-carboxamide] | – | – | – | – | 125 ± 45 | – | Kd (streptavidin (SA) [4]): 145 ± 19 nM; Change of fluorescence of PB-linked ligand on binding to SA (streptavidin (SA) [5]): enhanced |
| C[C@@H]1NC(=S)N[C@@H]1CCCCCC(=O)O [compound 20, 6-((4R,5S)-5-Methyl-2-thioxoimidazolidin-4-yl)hexanoic Acid] | – | – | – | – | 1550 ± 270 | 1350 ± 180 | – |
| COC(=O)CCCCC[C@H]1NC(=S)N[C@H]1C [compound 21, Methyl 6-((4R,5S)-5-methyl-2-thioxoimidazolidin-4-yl)hexanoate] | – | – | – | – | – | 693 ± 91 | – |
| C[C@@H]1NC(=S)NC1CCCCCC(=O)OCc1ccccc1 (stereo partly drawn) [compound 22, Benzyl 6-((5S)-5-methyl-2-thioxoimidazolidin-4-yl)hexanoate] | – | – | – | – | – | 188 ± 25 | – |
